Inconclusive results are not listed.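 Rule for the calls, unless noted: active = viability increase at or above a cutoff of the median across tested compounds plus 3 SD (cut at about 8.5% in these data, passing the limit was not always enough); inconclusive = some gains above the cutoff, reason not given; inactive = the rest.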
Columns and labels:
[1] = S. cerevisiae growth inhibition in permissive medium (OD615), pilot counter-assay for S. cerevisiae lifespan shortening project, permissive growth control (AID 705;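 active = growth inhibition above 25% in both replicates, a cutoff set 3 SD above the mean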); settings: OD615, 24 h, at 10 µM, hits give high values
Outline: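 Timing: 24 h exposure, 30 °C / Material: Saccharomyces cerevisiae strain carrying genetically modified DeaD replicative-lifespan system / Signal: OD at 615 nm / Compound: 10 µM single dose, 0.25% DMSO / Medium: SC raffinose/galactose permissive medium / Evaluation: reduction in yeast growth (OD615)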

[2] = S. cerevisiae growth inhibition in restrictive medium, OD615, pilot screen, restrictive growth control, yeast lifespan reduction project (AID 706;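 active = growth inhibition above a set limit, 3 SD over mean compound inhibition, in both replicates, cut at about 43% in these data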;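 note: modified DeaD lifespan yeast strain shifted to restrictive glucose medium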); settings: OD615, 48 h, at 10 µM, hits give high values
Outline: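 System: Engineered S. cerevisiae DeaD strain | Detection: OD615 | Buffer or medium: CSMM-D glucose medium | Doses: 10 µM compound, 0.25% DMSO | Timing: 4 h pre-growth plus 48 h compound exposure, 30 °C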

[3] = doxorubicin toxicity protection in MRP-1 cells – H69AR cells, CellTiter-Glo, duplicate, MRP-1 activator project, pilot screen (AID 807); settings: H69AR viability with doxorubicin, CellTiter-Glo luminescence; at 10 µM; hits give high values;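 note: compound pretreatment 18-22 h then 72 h combined with doxorubicin; 0% = doxorubicin alone and 100% = vehicle without doxorubicin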
[4] = viability of HCT116 without oncogenic beta-catenin – human colon tumor cells, pilot screen (AID 823;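 active = cell viability at or below a set limit in both duplicate runs, the limit being the all-compound median minus 4 SD, cut at about 23% in these data, passing the limit was not always enough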;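 note: 0% = wells killed by 20 µM Hyamine and 100% = untreated DMSO cell wells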); settings: HCT116 beta-catenin knockout viability, CellTiter-Glo, 60 h; at 10 µM; hits give low values
[5] = viability of PTEN-null HCT116 cells – cell-based, HCT116 clonal line, CellTiter-Glo, pilot screen (AID 824;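 active = viability at or below 27.92% in each of two runs, the all-compound median minus 4 SD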;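 note: 0% = 20 µM Hyamine control and 100% = vehicle cell control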); settings: HCT116 PTEN-deleted viability, 60 h, at 10 µM, hits give low values
[6] = RAM pathway blockade in budding yeast – dse1pr::URA3 reporter, 5-FOA selection, pilot screen (AID 869;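 active = inhibition over a set limit, the all-compound mean plus 3 SD, in both replicate runs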;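 note: 0% = DMSO wells with no growth and 100% = 10 µM 1-NA-PP1 with full growth; RAM network block rescues cells from 5-FOA so hits raise OD615 growth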); settings: S. cerevisiae dse1pr::URA3 5-FOA growth, OD615, 2 d; at 10 µM; hits give high values; strain carries analog-sensitive mutant Cbk1 kinase
[7] = RAM signaling pathway blockade in yeast – S. cerevisiae, Pdr1DBD-CYC8 efflux-inhibited sensitized strain, primary screen (AID 1298;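 active = RAM network inhibition above 8.4% in each of two replicates, 3 SD over the compound average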;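 note: 0% = DMSO untreated cells without growth and 100% = 10 µM 1-NA-PP1 full growth; higher means more yeast growth rescued from 5-FOA killing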); settings: S. cerevisiae cbk1-as DSE1-URA3 strain, 5-FOA growth OD615, 2 d; at 50 µM; hits give high values

COc1ccccc1CNC(=O)CS(=O)Cc1nc(-c2ccccc2C)oc1C (stereo unspecified)
inactive: growth inhibition [1] -4.17% | growth inhibition [2] 12.7% | viability increase [3] -0.18% | viability [4] 101% | viability [5] 93.4% | inhibition [6] 1.66% | RAM network inhibition [7] 2.33%

Cc1nc(N2CCN(C)CC2)c2sc(=S)n(-c3ccccc3)c2n1
inactive: growth inhibition [1] -1.92% | growth inhibition [2] -1.67% | viability increase [3] -4.61% | viability [4] 93.4% | viability [5] 86.1% | inhibition [6] 1.31% | RAM network inhibition [7] 3.03%

O=C(CC12CC3CC(CC(C3)C1)C2)N1CCOCC1
inactive: growth inhibition [1] 6.71% | growth inhibition [2] 1.68% | viability increase [3] -0.17% | viability [4] 102% | viability [5] 102% | inhibition [6] 1.39% | RAM network inhibition [7] 7.72%

CCOC(=O)CN1c2ccccc2NC(=O)CC1C (stereo unspecified)
inactive: growth inhibition [1] -5.11% | growth inhibition [2] -4.52% | viability increase [3] -4.06% | viability [4] 101% | viability [5] 98.9% | inhibition [6] 0.895% | RAM network inhibition [7] -0.43%

CCOC(=O)Cc1csc(NC(=O)c2c(-c3ccccc3)noc2C)n1
inactive: growth inhibition [1] -10.4% | growth inhibition [2] -8.59% | viability increase [3] 4.11% | viability [4] 99.4% | viability [5] 101% | inhibition [6] -0.185% | RAM network inhibition [7] 1.54%

O=C(NC1CCCCC1)C(c1ccccc1)N1CCCC1 (stereo unspecified)
inactive: growth inhibition [1] 1.67% | growth inhibition [2] -3.42% | viability increase [3] -1.59% | viability [4] 96.6% | viability [5] 97.7% | inhibition [6] 1.43% | RAM network inhibition [7] 5.5%

O=CN1CCN(C(C(=O)NC2CCCC2)c2ccc(Cl)cc2)CC1 (stereo unspecified)
inactive: growth inhibition [1] -7.98% | growth inhibition [2] 4.62% | viability increase [3] -1.14% | viability [4] 86.2% | viability [5] 88.5% | inhibition [6] 0.795% | RAM network inhibition [7] 2.38%

CCc1c(C)sc(NC(=O)c2cccs2)c1C(=O)OC(C)C
inactive: growth inhibition [1] -3.37% | growth inhibition [2] 5.3% | viability increase [3] 4.48% | viability [4] 77.5% | viability [5] 79.1% | inhibition [6] 1.9% | RAM network inhibition [7] 5.72%

CCOC(=O)C1CCN(C(=O)CN(c2ccc(OC)c(OC)c2)S(=O)(=O)c2ccccc2)CC1
inactive: growth inhibition [1] -2.99% | growth inhibition [2] -7.61% | viability increase [3] 0.05% | viability [4] 104% | viability [5] 94.6% | inhibition [6] 1.19% | RAM network inhibition [7] 6.25%

O=C(NCCNC(=O)c1ccc(Br)o1)c1ccc(Br)o1
inactive: growth inhibition [1] -7.92% | growth inhibition [2] 4.26% | viability increase [3] 1.39% | viability [4] 99.1% | viability [5] 105% | inhibition [6] 0.39% | RAM network inhibition [7] 0.1%

O=C(CCCC(=O)Nc1cccnc1)Nc1cccnc1
inactive: growth inhibition [1] -6.39% | growth inhibition [2] 3.58% | viability increase [3] -0.66% | viability [4] 103% | viability [5] 99.2% | inhibition [6] 0.385% | RAM network inhibition [7] 6.65%

COCCn1c(CN2CC(C)CC(C)C2)nc2c1c(=O)n(C)c(=O)n2C (stereo unspecified)
inactive: growth inhibition [1] 8.93% | growth inhibition [2] 9.36% | viability increase [3] 0.07% | viability [4] 90.4% | viability [5] 98.5% | inhibition [6] -0.14% | RAM network inhibition [7] -0.26%

CC1Cc2nc(SCC(=O)NCCc3ccccc3)n(C)c(=O)c2S1 (stereo unspecified)
inactive: growth inhibition [1] -11.5% | growth inhibition [2] -1.29% | viability increase [3] -2.25% | viability [4] 100% | viability [5] 104% | inhibition [6] 1.77% | RAM network inhibition [7] 2.27%

CSC1=NCCN1C(=O)COc1ccc2ccccc2c1
inactive: growth inhibition [1] -2.13% | growth inhibition [2] -6.38% | viability increase [3] 0.69% | viability [4] 98.9% | viability [5] 101% | inhibition [6] 2.77% | RAM network inhibition [7] -0.94%

c1ccc(Cn2ncc3c(N4CCCCC4)ncnc32)cc1
inactive: growth inhibition [1] -0.96% | growth inhibition [2] 8.13% | viability increase [3] -0.97% | viability [4] 96.2% | viability [5] 95.4% | inhibition [6] 0.01% | RAM network inhibition [7] 3.67%

COc1ccc(-c2cc(C(F)(F)F)nc(N3CCN(C)CC3)n2)cc1
inactive: growth inhibition [1] 1.48% | growth inhibition [2] -4.37% | viability increase [3] -5.32% | viability [4] 33.7% | viability [5] 42.9% | inhibition [6] 1.43% | RAM network inhibition [7] 4.04%

CCSc1nnc(Cc2cc(=O)[nH]c(=O)[nH]2)n1-c1ccc(Cl)cc1
inactive: growth inhibition [1] -15.2% | growth inhibition [2] -10% | viability increase [3] -0.84% | viability [4] 104% | viability [5] 102% | inhibition [6] 1.5% | RAM network inhibition [7] -0.99%

O=C(C1CCCN(S(=O)(=O)c2cccc3cccnc23)C1)N1CCc2ccccc21 (stereo unspecified)
inactive: growth inhibition [1] -2.7% | growth inhibition [2] -3.75% | viability increase [3] -5.63% | viability [4] 68.7% | viability [5] 66.7% | inhibition [6] 1.5% | RAM network inhibition [7] 3.58%
